hERG protect – compounds protecting human hERG from proarrhythmic drug block | Q12809 | CHO-hERG, FluxOR thallium flux, dofetilide IC70 present | activation (rescue from dofetilide block), less the hit threshold, % at 10 µM | 310,000 tested, 0.51% active;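 active = activation above the mean of controls blocked by dofetilide plus 5 SD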;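 note: thallium influx through hERG after potassium depolarization seen as dye fluorescence rise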
KCNK3 inh – human KCNK3 channel inhibition, primary screen | O14649 | B-score at 10 µM | CHO-KCNK3 thallium flux, FluxOR fluorescence; hits give low values | 340,000 tested, 0.84% active;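 active = B-score under library mean minus 4 SD, starting fluorescence ratio at most library mean plus 5 SD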;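 note: more negative B-score means stronger inhibition of thallium flux through KCNK3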
Target sequence (O14649 whole entry, looked up): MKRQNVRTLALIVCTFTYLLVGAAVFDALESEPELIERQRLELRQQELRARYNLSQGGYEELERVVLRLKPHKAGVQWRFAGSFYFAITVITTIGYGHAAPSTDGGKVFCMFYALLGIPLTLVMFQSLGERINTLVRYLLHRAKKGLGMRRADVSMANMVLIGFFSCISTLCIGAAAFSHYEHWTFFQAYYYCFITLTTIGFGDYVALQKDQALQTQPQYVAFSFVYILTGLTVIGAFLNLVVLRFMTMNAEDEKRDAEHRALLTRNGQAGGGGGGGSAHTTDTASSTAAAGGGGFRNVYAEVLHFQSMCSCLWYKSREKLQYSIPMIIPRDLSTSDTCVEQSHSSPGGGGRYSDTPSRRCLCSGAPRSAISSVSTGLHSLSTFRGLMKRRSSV
KCNQ1 block – inhibitors of human KCNQ1 potassium channel. CHO-K1 KCNQ1, FluxOR thallium flux fluorescence; hits give high values. B-score at 10 µM. 310,000 tested, 1.3% active. AID 2642;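 active = compounds whose thallium flux B-score, printed positive for inhibition, exceeds three library SD while starting fluorescence stays within three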;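 note: channel opened by potassium depolarization with thallium stimulus after 20 min compound exposure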
Kir21 inh – blocks the mouse Kir2.1 inward-rectifier potassium channel; P35561; HEK293-Kir2.1, FluxOR thallium flux fluorescence; hits give low values; B-score at 10 µM; 310,000 tested, 0.85% active; AID 1672;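 active = fluorescence ratio B-score at or below minus 3 SD of library scores, with starting-brightness B-score within 2 SD, cut at about -4.2 in these data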;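 note: channel flux triggered by added potassium and thallium sulfate stimulus; B-score of peak minus minimum fluorescence over baseline after thallium stimulus; more negative B-score means stronger Kir2.1 block with less thallium influx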
KCNK9 block – inhibitors of human KCNK9 two-pore domain potassium channel; 310,000 tested, 1.2% active; B-score at 10 µM; HEK293 KCNK9, FluxOR thallium flux fluorescence; hits give low values; Q9NPC2;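 active = ratio B-score over 3 SD below the library mean, with starting fluorescence within 5 SD of its mean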;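 note: negative B-score means less thallium flux so channel inhibition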
KCNQ1 pot – potentiators or activators of human KCNQ1 potassium channel | P51787 | CHO-K1 KCNQ1, thallium flux FluxOR fluorescence; hits give high values | B-score at 10 µM | 310,000 tested, 0.35% active | AID 2648;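 active = fluorescence ratio B-score, a plate-corrected score, at least three library SD, with initial intensity B-score within 5 SD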
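System: Stable KCNQ1 CHO-K1 line | Incubation: 90 min dye loading and 20 min compound exposure, both at room temperature | Measure: Ratio B score | Medium: Assay buffer for compound exposure, DMSO matched across wells | Compound dosing: Single-concentration screen | Probe or stimulus: K+/Tl+ depolarizing stimulus | Measured by: Kinetic FluxOR fluorescence, 10 s baseline plus 110 s post-stimulus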
KCNK9 block conf – confirmation of human KCNK9 potassium channel inhibitors; shares compounds with KCNK9 block; HEK293 KCNK9 cells, FluxOR thallium flux fluorescence; inhibition, % at 10 µM; 4,900 tested, 43% active; AID 492992;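 active = thallium signal inhibited by more than 5 SD of the compound-free buffer control wells, on both duplicate plates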
Kir21 sel – selectivity of KCNK9 modulators against mouse Kir2.1 | shares compounds with KCNK9 block | Kir2.1 cells, FluxOR thallium flux fluorescence | inhibition, % at 10 µM | 4,900 tested, 4% active | AID 492993;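 active = thallium signal drop more than 5 SD beyond the mean of the no-compound control wells, seen in both duplicate plates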;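 note: signal is fluorescence rise after thallium addition divided by baseline fluorescence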
HEK293 Tl ctr – second counter-screen for KCNK9 modulators: effect in non-induced cells; non-induced KCNK9-HEK293, FluxOR thallium flux; inhibition, % at 10 µM; shares compounds with KCNK9 block; 4,900 tested, 40% active;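 active = thallium signal drop beyond 5 SD of the untreated control mean, on both duplicate plates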
Hits are given with their value; - = inactive; . = no result shown. In the library only some 3.7% were active in any assay of this set; here they are far more common.

SMILES	hERG protect	KCNK3 inh	KCNQ1 block	Kir21 inh	KCNK9 block	KCNQ1 pot	KCNK9 block conf	Kir21 sel	HEK293 Tl ctr
CN1CCN(C(=O)CN(c2ccccc2)S(=O)(=O)N(C)C)CC1	-	.	-	-	-	-	.	.	.
Cc1ccc(C(=O)CSc2nc(N)cc(=O)[nH]2)cc1	-	-	-	-	-	-	.	.	.
Cc1nnc(SCC(=O)N2CCC(c3noc4ccc(F)cc34)CC2)s1	-	-	-	-	-	-	.	.	.
Cc1[nH]c(C)c(S(=O)(=O)NCc2ccc(N(C)C)cc2)c1C(=O)N1CCCC1	-	-	-	-	-	-	.	.	.
CCn1cc(C(=O)N2CCCC(C(=O)c3ccc4ccccc4c3)C2)cn1 (configuration not stated)	-	-	-	-	-	-	-	-	-
O=P(O)(OCc1ccccc1)OCc1ccccc1	.	-	.	.	.	.	.	.	.
CC(C)C[C@H]1C(=O)N2CCC[C@H]2[C@]2(O)O[C@](NC(=O)C3C=C4c5cccc6[nH]c(Br)c(c56)C[C@H]4N(C)C3)(C(C)C)C(=O)N12 (some centres not stated)	-	-	7	-	-	-	-	-	-
COCCCNC(=O)CCc1c(C)nc2c(c(C)nn2-c2ccc(C)cc2)c1C	-	-	-	-	-	-	.	.	.
CCOc1ccccc1C(=O)NCC(=O)NCCCSc1ccccc1	-	-	-	-	-	-	.	.	.
O=C(c1cnccn1)N1CCCC(N2CCN(c3cccc(Cl)c3)CC2)C1 (configuration not stated)	-	-	-	-	-	-	.	.	.
CCN1CCN(Cc2ccc(NC(=O)c3cc(NC(=O)c4cc5cccc(OC)c5o4)cc(OC)c3)cc2C(F)(F)F)CC1	-	-	-	-	-	-	.	.	.
O=C(CC12CC3CC(CC(C3)C1)C2)NCC(=O)OCc1cc(=O)oc2ccc3ccccc3c12	-	-	-	-	-15	-	62%	-	-
COc1ccc(C)cc1S(=O)(=O)N1CCCC(C(=O)NC2CC2)C1 (configuration not stated)	-	-	-	-	-	-	.	.	.
CN(Cc1cnn(C)c1)C(=O)c1cc(COc2c(F)cccc2F)on1	-	-	-	-	-	-	.	.	.
Cn1c(=O)c(/C=C/c2ccc(F)cc2)nc2ccccc21	-	-	-	-	-	-	.	.	.
CC(C)C(=O)N1CCN(c2nc(-c3ccccc3)c3c(c2C#N)CCCC3)CC1	-	-	-	-	-8.6	-	40%	-	-
Brc1cccc(CNCc2cccs2)c1	-	-	-	-	-	-	.	.	.
COc1ccc(-n2nc3c(c2NC(=O)c2ccc(S(=O)(=O)N4CCOCC4)cc2)CS(=O)C3)cc1 (configuration not stated)	-	-	-	-	-	-	.	.	.
N#Cc1ccc(CNC(=O)N2CCOCC2)cc1	-	-	-	-	-	-	.	.	.
CC(=O)/C=C(\C)Nc1ccccc1O	-	-	-	-	-	-	.	.	.
CNc1nc(Cl)c(SC)c(NCc2cccc(OC)c2)n1	-	-	-	-	-	-	.	.	.
Cc1cc(C)c(S(=O)(=O)c2ccccc2)c(OC(=O)c2c(Cl)cc(Cl)cc2Cl)n1	-	-	-	-	-10	-	52%	-	32%
Cc1ccccc1OCC(=O)N1N=C(C(F)(F)F)CC1(O)C(C)(C)C (configuration not stated)	-	-	-	-	-	-	.	.	.
COc1ccc(CCN(C)C(=O)C2CCCN(C3CCN(Cc4ccccc4)CC3)C2)cc1OC (configuration not stated)	-	-	-	-	-	-	.	.	.
COC(=O)[C@H](Cc1ccccc1)NC(=O)O[C@H]1C(=O)c2ccc(OC)cc2O[C@@H]1c1ccc2c(c1)OCO2	-	.	-	-	-	-	.	.	.
SMILES	hERG protect	KCNK3 inh	KCNQ1 block	Kir21 inh	KCNK9 block	KCNQ1 pot	KCNK9 block conf	Kir21 sel	HEK293 Tl ctr
CN(C)c1ccc(CNS(=O)(=O)c2ccc3c(c2)C(C)(C)C(=O)N3C)cc1	-	-	-	-	-	-	.	.	.
CCCc1cc(=O)[nH]c(SCC(=O)Nc2sccc2C#N)n1	.	-	.	.	.	.	.	.	.
COc1ccc(/C=N/n2c(-c3ccccc3)n[nH]c2=S)cc1	-	-	-	-	-	-	.	.	.
Oc1nc(Nc2cccc(Cl)c2)sc1/C=C1\C=Nc2ccccc21	-	-	-	-	-	-	.	.	.
C=CCNc1ncnc2sc(SC)nc12	-	-	-	-	-	-	.	.	.
COc1ccc(-c2ocnc2C(=O)Nc2ccccc2N2CCCCC2)cc1	-	-	-	-	-9.3	-	-	-	28%
COC(=O)c1c(N2C(=O)[C@H]3[C@@H](C2=O)[C@]2(C(=O)Nc4c(C)cccc42)N2CCC[C@@H]32)sc(C)c1C	-	-	-	-	-	-	.	.	.
CCN(CC)CCOc1ccc(/C(=C(/Cl)c2ccccc2)c2ccccc2)cc1	-	-	8	-	-	-	-	-	-
Cc1csc2c(N3CCN(C(=O)Nc4ccccc4)CC3)ncnc12	-	-	-	-	-	-	.	.	.
COc1cccc(CN(C)C(=O)c2cc(COc3c(F)cccc3F)on2)c1	-	-	-	-	-	-	-	-	-
CCCCCCC(C)OC(=O)c1ccccc1C(=O)O (configuration not stated)	-	-	-	-	-	-	.	.	.
Cc1nc(-c2ccccc2)sc1C1(C)CC(c2cccc(F)c2)=NO1 (configuration not stated)	-	-	-	-	-	-	.	.	.
Cc1cc(C(=O)Nc2ccc(Cl)cc2)c(C)n1Cc1cccs1	-	-	-	-	-	-	-	-	-
N=C1/C(=C\c2ccc(-c3cc(Cl)cc(Cl)c3)o2)C(=O)N=C2SC=C(c3ccccc3)N12	-	-	-	-	-	-	.	.	.
COC(=O)c1cccc(NC(=O)CSc2nnc(-c3ccco3)o2)c1	-	-	-	-	-	-	.	.	.
C/C(=N/NC(=O)CN(c1ccccc1)S(=O)(=O)c1ccccc1)c1ccccc1O	-	-	-	-	-	-	.	.	.

Bioassay records as filed in PubChem BioAssay.
